# Experimental data as given in publication PMC3494447 (British Journal of Cancer, 2012).
# Like-named read-outs stand apart in the source and are kept apart here.
# Tests used:
# [1] = Plasma pharmacokinetics of chemotherapy in absence or presence of axitinib; assay type: in vivo, human; details: for Plasma pharmacokinetic parameters (Cmax, AUC, clearance, volume of distribution) in the absence or presence of axitinib: comparison in words; for clearance: CL; for Vd: Vz; for half-life: t½
# [2] = system: patients with advanced solid tumours; assay type: in vivo, human; details: for Dose-limiting toxicities: first cycle; for MTD of axitinib: continuously
# [3] = system: patients with advanced solid tumours; assay: Safety: treatment-related adverse events; assay type: in vivo, human
# How it was run: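 Adverse events were monitored throughout in every patient given ≥1 dose and graded by CTCAE version 3.0. Physical examinations were done at baseline, on days 1, 8 and 15 of each cycle and 28 days after the last dose.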
# [4] = system: patients with advanced solid tumours; assay: Haematologic laboratory abnormalities; assay type: in vivo, human; details: All grades; Total column = both chemotherapy cohorts
# [5] = system: advanced solid tumours; assay: Best tumour response by RECIST 1.0; assay type: in vivo, human
# [6] = assay type: in vivo; details: human, plasma, oral; for AUC(0-t): AUC0-24, Mean (%CV); for Cmax / Vd/F / half-life: Mean (%CV); for Vd/F: Vz/F; for half-life: t½
# [7] = system: human liver microsomes; details: in vitro, ref unpublished data; cited from earlier work
# [8] = system: patients with advanced NSCLC; details: phase II, single-agent axitinib, ref Schiller et al, 2009; cited from earlier work
# [9] = human, plasma, intravenous, Mean (%CV), paclitaxel (+carboplatin) + axitinib, cycle 1 day 1, n=12
# [10] = human, plasma, intravenous, Mean (%CV), paclitaxel (+carboplatin) without axitinib, cycle 2 day 1, n=12
# [11] = All grades, Total column = both chemotherapy cohorts
# [12] = grade >=3, across both treatment arms
# [13] = 5 mg b.i.d., axitinib 5 mg b.i.d. + gemcitabine/cisplatin, cycle 1 day 1
# [14] = 5 mg b.i.d., axitinib + paclitaxel/carboplatin, cycle 1 day 1, dose-normalised to 5 mg b.i.d.
# [15] = 5 mg b.i.d., axitinib alone, steady state, cohorts 1–3 pooled, dose-normalised to 5 mg b.i.d.
# [16] = 5 mg, axitinib alone 5 mg b.i.d., steady state, gemcitabine/cisplatin cohort
# [17] = human, plasma, intravenous, Mean (%CV), gemcitabine (+cisplatin) + axitinib, cycle 1 day 1, n=17
# [18] = human, plasma, intravenous, Mean (%CV), gemcitabine (+cisplatin) without axitinib, cycle 2, n=17
# [19] = carboplatin (+paclitaxel) + axitinib, cycle 1 day 1, PUF, n=12
# [20] = carboplatin (+paclitaxel) without axitinib, cycle 2 day 1, PUF, n=12
structure (smiles),measurement,setting,value
"CC(=O)O[C@H]1C(=O)[C@@]2(C)[C@H]([C@H](OC(=O)c3ccccc3)[C@]3(O)C[C@H](OC(=O)[C@H](O)[C@@H](NC(=O)c4ccccc4)c4ccccc4)C(C)=C1C3(C)C)[C@]1(OC(C)=O)CO[C@@H]1C[C@@H]2O [Paclitaxel, paclitaxel]","Plasma pharmacokinetic parameters (Cmax, AUC, clearance, volume of distribution) in the absence or presence of axitinib",[1],similar
same,clearance,[1]; [9],303 mL/min
same,clearance,[1]; [10],360 mL/min
same,Cmax,"[1]; human, plasma, intravenous, Cmax, Mean (%CV), paclitaxel (+carboplatin) + axitinib, cycle 1 day 1, plasma, n=12",7180 ng/mL
same,Vd,[1]; [9],229 L
same,Vd,[1]; [10],285 L
same,half-life,[1]; [9],8.64 h
same,half-life,[1]; [10],8.36 h
"O=c1ccn([C@@H]2O[C@H](CO)[C@@H](O)C2(F)F)c(=O)[nH]1 [dFdU, 2′,2′-difluorodeoxyuridine]","Plasma pharmacokinetic parameters (Cmax, AUC, clearance, volume of distribution) in the absence or presence of axitinib",[1],similar
"CNC(=O)c1ccccc1Sc1ccc2c(/C=C/c3ccccn3)n[nH]c2c1 [Axitinib, axitinib]",Dose-limiting toxicities,[2]; axitinib 5 mg b.i.d. with gemcitabine/cisplatin,fatigue
same,Dose-limiting toxicities,"[2]; cohort 1, axitinib lead-in 1 mg b.i.d., with paclitaxel/carboplatin",None
same,Dose-limiting toxicities,"[2]; cohort 2, axitinib lead-in 3 mg b.i.d., with paclitaxel/carboplatin",None
same,Dose-limiting toxicities,"[2]; cohort 3, axitinib 5 mg b.i.d., with paclitaxel/carboplatin",Febrile neutropenia (n=1)
same,Dose-limiting toxicities,"[2]; cohort 3, axitinib 5 mg b.i.d., with paclitaxel/carboplatin, listed as axitinib",febrile neutropenia
same,MTD of axitinib,[2]; with cisplatin 80 mg m^-2 (day 1) and gemcitabine 1250 mg m^-2 (days 1 and 8),5 mg b.i.d.
same,MTD of axitinib,[2]; with paclitaxel 200 mg m^-2 and carboplatin AUC 6 mg min ml^-1,5 mg b.i.d.
same,Grade >=3 haemoptysis,[3]; 12 patients with squamous cell NSCLC,No grade⩾3 haemoptysis occurred
same,"Decreased appetite, treatment-related AE",[3]; [11],7 (14.3) n (%)
same,"Diarrhoea, treatment-related AE",[3]; [11],17 (34.7) n (%)
same,"Dizziness, treatment-related AE",[3]; [11],5 (10.2) n (%)
same,"Dysgeusia, treatment-related AE",[3]; [11],6 (12.2) n (%)
same,"Dysphonia, treatment-related AE",[3]; [11],7 (14.3) n (%)
same,"Epistaxis, treatment-related AE",[3]; [11],8 (16.3) n (%)
same,"Fatigue, treatment-related AE",[3]; [11],14 (28.6) n (%)
same,"Hand–foot syndrome, treatment-related AE",[3]; [11],9 (18.4) n (%)
same,"Headache, treatment-related AE",[3]; [11],7 (14.3) n (%)
same,"Hypertension, treatment-related AE",[3]; [11],18 (36.7) n (%)
same,"Nausea, treatment-related AE",[3]; [11],8 (16.3) n (%)
same,"Proteinuria, treatment-related AE",[3]; [11],10 (20.4) n (%)
same,"Rash, treatment-related AE",[3]; [11],7 (14.3) n (%)
same,Anaemia reported as treatment-related AE,"[3]; Grade 3/4, all patients",2.0%
same,Leukopenia reported as treatment-related AE,"[3]; Grade 3/4, all patients",2.0%
same,Treatment-related diarrhoea,"[3]; all grades, all 49 patients",34.7%
same,Treatment-related fatigue,"[3]; all grades, all 49 patients",28.6%
same,Treatment-related hypertension,"[3]; all grades, all 49 patients",36.7%
same,Grade 5 treatment-related AEs,[3]; all patients,No cases
same,Grade >=3 haemoptysis,[3]; all patients,No cases
same,Patients with axitinib dose reduced,[3]; gemcitabine/cisplatin cohort,28.6%
same,Patients with axitinib dosing interrupted,[3]; gemcitabine/cisplatin cohort,66.7%
same,Treatment-related fatigue,[3]; [12],10.2%
same,Treatment-related hypertension,[3]; [12],10.2%
same,Patients with axitinib dose reduced,[3]; paclitaxel/carboplatin cohorts,35.7%
same,Patients with axitinib dosing interrupted,[3]; paclitaxel/carboplatin cohorts,35.7%
same,"Anaemia, haematologic laboratory abnormality",[4],48 (100) n (%)
same,"Leukopenia, haematologic laboratory abnormality",[4],46 (95.8) n (%)
same,"Lymphopenia, haematologic laboratory abnormality",[4],40 (83.3) n (%)
same,"Neutropenia, haematologic laboratory abnormality",[4],46 (95.8) n (%)
same,"Thrombocytopenia, haematologic laboratory abnormality",[4],43 (89.6) n (%)
same,"Objective responses, number of patients",[5]; other tumour types,5 n
same,"Objective responses, number of patients",[5]; patients with NSCLC,5 n
same,"Objective responses, number of patients",[5]; patients with melanoma,2 n
same,"Objective responses, number of patients",[5]; patients with ovarian cancer,3 n
same,AUC(0-t),[6]; [13],444 ng·h/mL
same,AUC(0-t),[6]; [14],535 ng·h/mL
same,AUC(0-t),[6]; [15],404 ng·h/mL
same,Cmax,"[6]; 5 mg b.i.d., axitinib 5 mg b.i.d. + gemcitabine/cisplatin, cycle 1 day 1, n=20",41.7 ng/mL
same,Cmax,"[6]; 5 mg b.i.d., axitinib + paclitaxel/carboplatin, cycle 1 day 1, cohorts 1–3 pooled, dose-normalised to 5 mg b.i.d., n=12",46 ng/mL
same,Cmax,"[6]; 5 mg b.i.d., axitinib alone, steady state, cycle 1 day –1, cohorts 1–3 pooled, dose-normalised to 5 mg b.i.d., n=12",39 ng/mL
same,Vd/F,[6]; [13],168 L
same,Vd/F,[6]; [14],133 L
same,Vd/F,[6]; [15],108 L
same,half-life,[6]; [13],2.66 h
same,AUC(0-t),[6]; [16],416 ng·h/mL
same,Cmax,"[6]; 5 mg, axitinib alone 5 mg b.i.d., steady state, gemcitabine/cisplatin cohort, n=20",41 ng/mL
same,Vd/F,[6]; [16],157 L
same,half-life,[6]; [16],2.68 h
same,half-life,"[6]; axitinib + paclitaxel/carboplatin, cycle 1 day 1",2.7 h
same,Enzymes mediating axitinib metabolism,[7],"primarily mediated by CYP3A4 and to a lesser extent by CYP1A2, CYP2C19 and UDP-glucuronosyltransferase 1A1"
same,median OS,[8],14.8 months
"Nc1ccn([C@@H]2O[C@H](CO)[C@@H](O)C2(F)F)c(=O)n1 [Gemcitabine, 2′,2′-difluorodeoxycytidine]","Plasma pharmacokinetic parameters (Cmax, AUC, clearance, volume of distribution) in the absence or presence of axitinib",[1],similar
same,AUC(0-inf),"[1]; human, plasma, intravenous",11700 ng·h/mL
same,clearance,[1]; [17],3620 mL/min
same,clearance,[1]; [18],3730 mL/min
same,Vd,[1]; [17],95.5 L
same,Vd,[1]; [18],91.5 L
"N.N.O=C([O-])C1(C(=O)[O-])CCC1.[Pt+2] [Carboplatin, carboplatin]","CL, Mean (%CV)",[1]; [19],13.7 (31) l h^−1
same,"Vz, Mean (%CV)",[1]; [19],44.8 (15) l
same,"t½, Mean (%CV)",[1]; [19],2.44 (29) h
same,"CL, Mean (%CV)",[1]; [20],12.6 (32) l h^−1
same,"Vz, Mean (%CV)",[1]; [20],45.2 (18) l
same,"t½, Mean (%CV)",[1]; [20],2.62 (21) h
same,"Plasma pharmacokinetic parameters (Cmax, AUC, clearance, volume of distribution) in the absence or presence of axitinib",[1],similar
